Only some compounds are listed: those with a hit (about 3.5% of all), similar ones and a draw of the others.
MrgX1 ag – activates human MrgX1 receptor signaling | Q96LB2 | MrgX1-HEK293 cells, Fluo-4 calcium fluorescence, agonist mode; hits give high values | B-score at 10 µM | 0.44% of 310,000 active | AID 588627;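 active means calcium response B-score plate-corrected fluorescence ratio at least 3 library SD, with starting fluorescence B-score inside 5 SD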
Target sequence (Q96LB2 whole entry, looked up): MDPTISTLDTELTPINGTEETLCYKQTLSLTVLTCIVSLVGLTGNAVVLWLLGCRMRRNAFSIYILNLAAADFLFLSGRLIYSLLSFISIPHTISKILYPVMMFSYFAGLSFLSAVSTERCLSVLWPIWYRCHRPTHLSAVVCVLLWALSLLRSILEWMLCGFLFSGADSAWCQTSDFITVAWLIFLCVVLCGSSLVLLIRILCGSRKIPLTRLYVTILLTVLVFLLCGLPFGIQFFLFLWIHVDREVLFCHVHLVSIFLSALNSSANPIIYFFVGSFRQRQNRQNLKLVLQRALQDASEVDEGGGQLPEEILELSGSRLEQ
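Assay system: stable human MrgX1 HEK293 cell line. Quantity: 15,000 cells per well. Schedule: cells plated overnight, dye loaded 0.5 h 37 °C, 0.5 h room temperature. Detection: Fluo-4 NW calcium-flux fluorescence, kinetic read. Read-out basis: peak-minus-minimum fluorescence over baseline, converted to B scores. Control set: positive and negative control wells on each plate.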
RGS4 inh – inhibitors of human RGS4. 0.45% of 310,000 active. B-score at 10 µM. HEK293 M3R/RGS4 inducible, Fluo-4 calcium flux; hits give high values; triggered by carbachol at its EC20;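 active means B-score, a plate-corrected calcium signal, over three deviations above library mean, with baseline fluorescence within five deviations of library mean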;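 further: RGS4 expression induced by doxycycline in cells with stable M3 receptor; B-score is computed from the integrated fluorescence ratio over baseline after carbachol; higher B-score means a larger calcium signal and so more RGS4 inhibition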
Target sequence (P49798 whole entry, looked up): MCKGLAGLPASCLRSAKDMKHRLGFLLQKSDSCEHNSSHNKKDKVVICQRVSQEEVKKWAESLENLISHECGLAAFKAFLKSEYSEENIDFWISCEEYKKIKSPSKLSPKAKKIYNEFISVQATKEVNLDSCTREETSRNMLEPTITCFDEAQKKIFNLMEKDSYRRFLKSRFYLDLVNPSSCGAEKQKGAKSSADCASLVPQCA
RGS4 pot – RGS4 potentiation or activation; HEK293 M3R/inducible RGS4, carbachol calcium flux Fluo4; hits give low values; B-score at 10 µM; 0.92% of 310,000 active; AID 463111;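 active means B-score of the integrated calcium signal more than 4 SD below the library mean, with starting fluorescence not abnormally high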;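 further: negative B-score means reduced calcium response which marks RGS4 activation or potentiation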
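Detection: kinetic calcium fluorescence imaging with Fluo4-AM dye, 2 µM / Material: HEK293 cells with stable M3R and inducible RGS4 / Schedule: recording 10 s baseline at 1 Hz, 100 s post-agonist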
MrgX1 antagonist – antagonists of human MrgX1 receptor | Q96LB2 | MRGX1-HEK293 calcium flux, Fluo-4, BAM8-22 antagonism; hits give low values | B-score at 10 µM | 1.3% of 310,000 active | AID 588676;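 active means calcium-response B-score plate-corrected more than 3 library SD below zero, starting fluorescence within 5 deviations, no agonist response on first addition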;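 further: peak minus trough fluorescence over baseline after final BAM8-22 challenge near maximal dose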
MrgX1 PAM – allosterically activates human MrgX1 receptor signaling. Q96LB2. MrgX1-HEK293, Fluo-4 calcium flux, FDSS; hits give high values. B-score at 10 µM. 0.63% of 310,000 active. AID 588675;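 active means plate-corrected calcium response at least 3 library SD above typical, normal starting fluorescence, not activating the receptor alone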;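 further: compound read alongside a low EC10 to EC30 dose of BAM8-22 agonist; peak minus trough fluorescence over baseline measured at the second addition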
RGS4 inh valid – RGS4 inhibitor validation | 65% of 1,700 active | shares compounds with RGS4 inh | calcium response, % at 10 µM | HEK293 M3R/RGS4, carbachol calcium Fluo-4 fluorescence; carbachol added at its EC20; 0 = buffer wells, 100 = carbachol control;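 active means duplicate-averaged calcium response above the buffer-only control mean plus 5 SD of those controls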;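 further: integrated fluorescence ratio F max minus min over baseline F0; higher response in RGS4-induced cells means RGS4 inhibition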
M3R Ca ctr – checks RGS4 inhibitor effects in non-induced HEK293 M3R cells; activity (percent), % at 10 µM; shares compounds with RGS4 inh; 20% of 1,900 active; carbachol calcium Fluo-4; submaximal (EC20) carbachol stimulus; buffer wells 0%, carbachol control wells 100%; call rule not given here;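 further: RGS4 induction absent so cells express M3R without RGS4; higher means more calcium signal and flags a non-specific hit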
M3R basal Ca ctr – signal in non-induced cells without carbachol, RGS4 inhibitor counter-screen; shares compounds with RGS4 inh; HEK293 M3R/RGS4 non-induced, Fluo-4 calcium, no carbachol; normalised: buffer wells 0%, carbachol wells 100%; calcium response (agonist-mode artifact), % at 10 µM; 22% of 1,900 active; AID 493001;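 active means duplicate-averaged calcium rise in uninduced cells above buffer wells' mean plus 5 SD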
Active calls of the source: *; i = inactive; . = no result given.

SMILES	MrgX1 ag	RGS4 inh	RGS4 pot	MrgX1 antagonist	MrgX1 PAM	RGS4 inh valid	M3R Ca ctr	M3R basal Ca ctr
Cc1ccc(C(=O)NCC#N)cc1	i	i	i	i	i	.	.	.
CCN(Cc1ccccc1)C(=O)Cn1c(=O)n(CC(=O)N2CCCCC2)c(=O)c2sccc21	i	i	i	i	i	.	44%*	i
CCCC(NC(=O)COc1cc2c(c3oc(=O)cc(C)c13)CCC(C)(C)O2)C(=O)O (stereo not given)	i	i	i	i	i	i	i	i
COc1ccc(CNC(=O)C(c2ccco2)N(Cc2cccs2)C(=O)Cc2cccs2)cc1 (stereo not given)	i	i	i	i	i	.	.	.
CC(=O)C1=NOC(CNc2ncc(C(F)(F)F)cc2Cl)C1 (stereo not given)	i	i	i	i	i	.	i	i
O=C(CN1CCCCC1)Nc1cccc([N+](=O)[O-])c1	i	i	i	i	i	.	.	.
CC[C@H](C)Cc1cn([C@@H](CCCN=C(N)N)C(=O)NCCCCCCCCCCC(=O)N2CCNCC2)nn1	i	.	.	i	i	.	.	.
CCN1C(=O)CC(NC2CCN(C(=O)c3ccc(F)cc3)CC2)C1=O (stereo not given)	i	i	i	i	i	.	.	.
CCN(CC)C(=O)Cn1c(=O)n(CC(=O)N2CCCCC2)c(=O)c2sccc21	i	17*	i	i	i	i	i	i
c1ccc(CCNc2nc(-c3ccccn3)nc3ccccc23)cc1	i	i	i	i	i	.	.	.
O=C(CSc1nnc(SCc2cccc3ccccc23)s1)N/N=C/c1c[nH]c2ccccc12	i	4.7*	i	i	i	20%*	i	i
CNC(=O)CSc1nnc(-c2ccncc2)n1Cc1ccccc1	i	i	i	i	i	.	.	.
Cc1ccc(C)c(/C=C2\CCn3c2nc2cc(C(=O)O)ccc2c3=O)c1	i	i	i	i	i	i	i	i
COc1ccc(OC)c(NC(=O)C(=O)NCc2ccncc2)c1	i	4.8*	i	i	i	10%*	i	i
CSc1ccccc1NC(=O)CN1CCCCC1C (stereo not given)	i	i	i	i	i	.	.	.
COc1ccc(C(=O)Nc2c3c(nn2-c2ccc(Cl)cc2)CS(=O)(=O)C3)cc1	i	i	i	i	i	.	.	.
Brc1ccc(-c2csc3ncnc(-n4nnc5ccccc54)c23)cc1	i	i	i	i	i	.	.	.
O=C(COc1cccnc1[N+](=O)[O-])NCc1ccccc1	i	i	i	i	i	.	.	.
COc1cc(/C=C/C(=O)O)ccc1O	i	i	i	i	i	.	.	.
c1ccc(Nc2nc(N3CCCCC3)nc(N3CCCCC3)n2)cc1	i	5.2*	i	i	i	26%*	i	i
O=C(CSc1nnc(SCc2ccc(Cl)cc2)s1)N/N=C/c1c[nH]c2ccccc12	i	i	i	i	i	.	i	i
Cc1cccc(C)c1NC(=O)NNC(=O)c1cc(C(C)(C)C)nn1Cc1ccccc1	i	i	i	i	i	.	.	.
O=C(Oc1ccccc1)c1cccnc1Oc1ccccc1	i	5*	i	i	i	i	i	i
O=C(NCCc1ccccc1)C(=O)NCC1OCCN1S(=O)(=O)c1cc(F)ccc1F (stereo not given)	i	i	i	i	i	.	.	.
O=C(CCN1CCCCC1)c1ccc2c(c1)OCCO2	i	i	i	i	i	i	i	i
SMILES	MrgX1 ag	RGS4 inh	RGS4 pot	MrgX1 antagonist	MrgX1 PAM	RGS4 inh valid	M3R Ca ctr	M3R basal Ca ctr
COc1cc(/C=C/c2[nH]c(=O)[nH]c(=O)c2[N+](=O)[O-])cc(OC)c1O	i	i	i	i	i	.	.	.
Cc1[nH]n(-c2ncc(-c3ccccc3)s2)c(=O)c1C(c1ccc(Cl)cc1)C(C#N)C#N (stereo not given)	i	14*	i	-5.3*	i	70%*	i	52%*
CCc1nnc(NS(=O)(=O)c2ccc(NC(=S)NC(=O)/C=C/c3ccccc3)cc2)s1	i	i	i	i	i	.	.	.
CCOCCCn1c(SCc2ccccc2)nnc1-c1ccncc1	i	i	i	i	i	.	.	.
CC(=O)CCc1oc2c([N+](=O)[O-])cccc2c1-c1ccc(C)o1	i	i	i	i	i	.	.	.
CCN(CC(=O)NC1CCCC1)S(=O)(=O)c1ccc(F)cc1	i	i	i	i	i	.	.	.
Cc1onc(-c2ccccc2)c1C(=O)NC(=S)NNC(=O)c1ccc(O)cc1	i	i	i	i	i	.	.	.
CCn1c(C(=O)OC)cc2c1ccn2-c1ccc(F)cc1	i	i	i	i	i	.	i	i
Cc1csc(NC(=O)COCC(=O)O)c1-c1nc2ccccc2s1	i	6.8*	i	i	i	22%*	i	i
Cc1ccc(-n2c(O)c(/C=C3/C(c4ccccc4)=Nc4ccccc43)c(=O)[nH]c2=O)cc1	29*	9.8*	i	i	i	5.0%*	i	49%*
Cc1cc(C(=O)NNS(=O)(=O)c2ccc(F)cc2)nn1C(C)(C)C	i	i	i	i	i	.	.	.
Cc1cc(S(=O)(=O)N2CCCC(C(=O)Nc3ccc(C(=O)O)cc3)C2)ccc1Cl (stereo not given)	i	i	i	i	i	.	.	.
Cc1cc(Cl)n2c(nc3cc(F)c(F)cc32)c1C#N	.	7.5*	i	.	.	13%*	i	9.5%*
O=C(COC(=O)CCSc1ccccc1Cl)NCc1ccco1	i	i	i	i	i	.	.	.
CC1=NN(C(N)=S)C(=O)C1N=Nc1cccc2ccccc12 (stereo not given)	i	i	i	i	i	.	.	.
COc1cccc(/C=C/c2[nH]c(=O)[nH]c(=O)c2[N+](=O)[O-])c1O	i	5.3*	i	i	i	17%*	i	i
